Drawing on BindingDB's records for doi:10.1016/j.ejmech.2015.10.033 (Kyungpook National University, 2015), this text covers Ki for six molecules.

The assay addresses T1, Polyphenol oxidase 2 (Agaricus bisporus, UniProt O42713).
T1 sequence (O42713 whole entry): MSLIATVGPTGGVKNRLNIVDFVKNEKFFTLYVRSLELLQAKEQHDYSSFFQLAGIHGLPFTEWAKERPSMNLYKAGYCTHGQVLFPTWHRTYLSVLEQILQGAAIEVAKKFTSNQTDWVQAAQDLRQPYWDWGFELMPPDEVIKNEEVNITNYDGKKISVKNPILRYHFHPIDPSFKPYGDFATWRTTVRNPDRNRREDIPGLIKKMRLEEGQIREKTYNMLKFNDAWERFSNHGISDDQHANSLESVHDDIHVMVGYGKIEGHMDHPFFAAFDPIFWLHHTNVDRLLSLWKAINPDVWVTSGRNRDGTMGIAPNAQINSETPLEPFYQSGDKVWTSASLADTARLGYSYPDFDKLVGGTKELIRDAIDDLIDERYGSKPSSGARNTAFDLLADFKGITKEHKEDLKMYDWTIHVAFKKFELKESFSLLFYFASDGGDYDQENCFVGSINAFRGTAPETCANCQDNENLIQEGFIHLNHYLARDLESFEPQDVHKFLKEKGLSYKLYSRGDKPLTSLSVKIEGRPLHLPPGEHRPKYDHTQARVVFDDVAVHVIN
Description: Non-competitive inhibition of mushroom tyrosinase using L-tyrosine as substrate by Lineweaver-Burk plots analysis. The method in brief:
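Absorbance at 475 nm read at 30 °C in PBS with 5% DMSO. Global nonlinear Michaelis–Menten fitting over four inhibition models gave Vmax, Km, Kic and Kiu, with the model chosen by minimal χ2.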
Regarding `NC(=S)c1ccccn1`, the inhibition constant (Ki) was 2.7 µM. Regarding `NC(=S)c1cccnc1` [thionicotinamide], the affinity corresponds to a Ki of 4.3 µM. Then `CCCc1cc(C(N)=S)ccn1` [Ektebin], with 2.4 µM.

For the molecule `NC(=S)c1ccccc1`, the Ki worked out at 0.7 µM.

`NC(=S)c1ccncc1`: the Ki came out at 22.3 µM. Next, `CCc1cc(C(N)=S)ccn1` [CHEBI:4885]: 1.9 µM.
